{"source": "ChEMBL document CHEMBL1155415", "about": "“Synthesis, characterization, and in vitro antimicrobial activities of 5-alkenyl/hydroxyalkenyl-2-phenylamine-1,3,4-oxadiazoles and thiadiazoles” (2010)", "assay_type_in_all_cases": "functional", "key": {"Escherichia coli [1]": {"system": "Escherichia coli", "test": "Antibacterial activity against Escherichia coli ATCC 25922 at 30 ug after 24 hrs by disc diffusion method", "settings": "ATCC 25922, 24 h, read-out: DIZ", "procedure,_shortened": "(§1)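 Agar disc diffusion. A standard inoculum of […] c.f.u./ml (0.5 McFarland) was spread evenly on agar. 6 mm Whatman no. 1 paper discs, dry-heat sterilized (140 °C, 1 h), were soaked in test compound and placed on nutrient agar. Plates were inverted and incubated 24 h at 37 °C. Read-out: diameter of the inhibition zone.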"}, "Staphylococcus aureus [2]": {"system": "Staphylococcus aureus", "test": "Antibacterial activity against Staphylococcus aureus ATCC 25923 at 30 ug after 24 hrs by disc diffusion method", "settings": "ATCC 25923, 24 h, read-out: DIZ", "procedure,_shortened": "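Disc diffusion. Inoculum of […] c.f.u./ml (0.5 McFarland) spread on sterile nutrient agar plates. 6 mm Whatman no. 1 paper discs, dry-heat sterilised at 140 °C for 1 h, soaked in a known concentration of compound, then placed on the agar. DMSO disc as negative control. Plates inverted, incubated 24 h at 37 °C. Zone of inhibition diameter measured in mm.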"}, "Pseudomonas aeruginosa [3]": {"system": "Pseudomonas aeruginosa", "test": "Antibacterial activity against Pseudomonas aeruginosa ATCC 27853 at 30 ug after 24 hrs by disc diffusion method", "settings": "ATCC 27853, 24 h, read-out: DIZ", "procedure,_shortened": "as §1"}, "Streptococcus pyogenes [4]": {"system": "Streptococcus pyogenes", "test": "Antibacterial activity against Streptococcus pyogenes at 30 ug after 24 hrs by disc diffusion method", "settings": "read-out: DIZ", "procedure,_shortened": "as §1"}, "Klebsiella pneumoniae [5]": {"system": "Klebsiella pneumoniae", "test": "Antibacterial activity against Klebsiella pneumoniae at 30 ug after 24 hrs by disc diffusion method", "settings": "read-out: DIZ", "procedure,_shortened": "as §1"}, "Escherichia coli [6]": {"system": "Escherichia coli", "test": "Antibacterial activity against Escherichia coli ATCC 25922 after 24 hrs by two fold dilution technique", "settings": "ATCC 25922, 24 h", "procedure,_shortened": "(§2)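 Broth dilution MIC. Nutrient broth held log two-fold serial dilutions of compound and was inoculated with about 5 × 10⁵ c.f.u./ml of actively dividing bacteria. Incubation was 24 h at 37 °C, with growth checked visually and spectrophotometrically. MIC is the lowest concentration arresting growth.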"}, "Staphylococcus aureus [7]": {"system": "Staphylococcus aureus", "test": "Antibacterial activity against Staphylococcus aureus ATCC 25923 after 24 hrs by two fold dilution technique", "settings": "ATCC 25923, 24 h", "procedure,_shortened": "as §2"}, "Pseudomonas aeruginosa [8]": {"system": "Pseudomonas aeruginosa", "test": "Antibacterial activity against Pseudomonas aeruginosa ATCC 27853 after 24 hrs by two fold dilution technique", "settings": "ATCC 27853, 24 h", "procedure,_shortened": "as §2"}, "Streptococcus pyogenes [9]": {"system": "Streptococcus pyogenes", "test": "Antibacterial activity against Streptococcus pyogenes after 24 hrs by two fold dilution technique", "procedure,_shortened": "as §2"}, "Klebsiella pneumoniae [10]": {"system": "Klebsiella pneumoniae", "test": "Antibacterial activity against Klebsiella pneumoniae after 24 hrs by two fold dilution technique", "procedure,_shortened": "as §2"}, "Escherichia coli [11]": {"system": "Escherichia coli", "test": "Antibacterial activity against Escherichia coli ATCC 25922 after 18 to 24 hrs"}, "Staphylococcus aureus [12]": {"system": "Staphylococcus aureus", "test": "Antibacterial activity against Staphylococcus aureus ATCC 25923 after 18 to 24 hrs"}, "Pseudomonas aeruginosa [13]": {"system": "Pseudomonas aeruginosa", "test": "Antibacterial activity against Pseudomonas aeruginosa ATCC 27853 after 18 to 24 hrs"}, "Streptococcus pyogenes [14]": {"system": "Streptococcus pyogenes", "test": "Antibacterial activity against Streptococcus pyogenes after 18 to 24 hrs"}, "Klebsiella pneumoniae [15]": {"system": "Klebsiella pneumoniae", "test": "Antibacterial activity against Klebsiella pneumoniae after 18 to 24 hrs"}, "Escherichia coli [16]": {"system": "Escherichia coli", "test": "Antibacterial activity against Escherichia coli ATCC 25922 after 24 hrs by disc diffusion method", "procedure,_shortened": "as §1"}, "Staphylococcus aureus [17]": {"system": "Staphylococcus aureus", "test": "Antibacterial activity against Staphylococcus aureus ATCC 25923 after 24 hrs by disc diffusion method", "procedure,_shortened": "as §1"}, "Pseudomonas aeruginosa [18]": {"system": "Pseudomonas aeruginosa", "test": "Antibacterial activity against Pseudomonas aeruginosa ATCC 27853 after 24 hrs by disc diffusion method", "procedure,_shortened": "as §1"}, "Streptococcus pyogenes [19]": {"system": "Streptococcus pyogenes", "test": "Antibacterial activity against Streptococcus pyogenes after 24 hrs by disc diffusion method", "procedure,_shortened": "as §1"}, "Klebsiella pneumoniae [20]": {"system": "Klebsiella pneumoniae", "test": "Antibacterial activity against Klebsiella pneumoniae after 24 hrs by disc diffusion method", "procedure,_shortened": "as §1"}, "Candida albicans [21]": {"system": "Candida albicans", "test": "Antifungal activity against Candida albicans after 48 hrs by disk diffusion method", "procedure,_shortened": "(§3)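 Agar well diffusion with compounds in DMSO. The dish was lawned with a saline spore suspension, excess decanted, and dried 1 h at 37 °C. Wells were punched. Read-out: inhibition zone in mm. Griseofulvin served as standard and DMSO as negative control.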"}, "Aspergillus fumigatus [22]": {"system": "Aspergillus fumigatus", "test": "Antifungal activity against Aspergillus fumigatus after 48 hrs by disk diffusion method", "procedure,_shortened": "as §3"}, "Talaromyces marneffei [23]": {"system": "Talaromyces marneffei", "test": "Antifungal activity against Penicillium marneffei after 48 hrs by disk diffusion method", "procedure,_shortened": "as §3"}, "[24]": {"system": "Trichophyton mentagrophytes", "test": "Antifungal activity against Trichophyton mentagrophytes after 48 hrs by disk diffusion method", "procedure,_shortened": "as §3"}, "Candida albicans [25]": {"system": "Candida albicans", "test": "Antifungal activity against Candida albicans after 48 hrs by two fold dilution technique", "procedure,_shortened": "(§4)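 Broth MIC. Broth with log two-fold serial dilutions of compound was inoculated with about 1.6 × 10⁴–6 × 10⁴ c.f.u./ml of fungus and incubated 48 h at 35 °C. MIC is the lowest concentration arresting fungal growth.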"}, "Aspergillus fumigatus [26]": {"system": "Aspergillus fumigatus", "test": "Antifungal activity against Aspergillus fumigatus after 48 hrs by two fold dilution technique", "procedure,_shortened": "as §4"}, "[27]": {"system": "Trichophyton mentagrophytes", "test": "Antifungal activity against Trichophyton mentagrophytes after 48 hrs by two fold dilution technique", "procedure,_shortened": "as §4"}, "Talaromyces marneffei [28]": {"system": "Talaromyces marneffei", "test": "Antifungal activity against Penicillium marneffei after 48 hrs by two fold dilution technique", "procedure,_shortened": "as §4"}, "Candida albicans [29]": {"system": "Candida albicans", "test": "Ratio of MFC to MIC for Candida albicans", "procedure,_shortened": "(§5)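 MFC: 0.1 ml from each MIC tube was spread on agar and colonies were counted after 48 h at 35 °C. MFC is the lowest concentration killing 99.9% of the inoculum. The MFC/MIC ratio was then calculated to classify activity as fungistatic or fungicidal.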"}, "Aspergillus fumigatus [30]": {"system": "Aspergillus fumigatus", "test": "Ratio of MFC to MIC for Aspergillus fumigatus", "procedure,_shortened": "as §5"}, "[31]": {"system": "Trichophyton mentagrophytes", "test": "Ratio of MFC to MIC for Trichophyton mentagrophytes", "procedure,_shortened": "as §5"}, "Talaromyces marneffei [32]": {"system": "Talaromyces marneffei", "test": "Ratio of MFC to MIC for Penicillium marneffei", "procedure,_shortened": "as §5"}}, "data": [{"smiles": "O=C(N[C@H](CO)[C@H](O)c1ccc([N+](=O)[O-])cc1)C(Cl)Cl", "note": "[CHLORAMPHENICOL]", "values": [{"measurement": "zone of inhibition at 30 µg/disc", "setting": "Escherichia coli [1]", "result": 27, "unit": "mm"}, {"measurement": "zone of inhibition at 30 µg/disc", "setting": "Staphylococcus aureus [2]", "result": 22, "unit": "mm"}, {"measurement": "zone of inhibition at 30 µg/disc", "setting": "Pseudomonas aeruginosa [3]", "result": 32, "unit": "mm"}, {"measurement": "zone of inhibition at 30 µg/disc", "setting": "Streptococcus pyogenes [4]", "result": 23, "unit": "mm"}, {"measurement": "zone of inhibition at 30 µg/disc", "setting": "Klebsiella pneumoniae [5]", "result": 19, "unit": "mm"}, {"measurement": "MIC", "setting": "Escherichia coli [6]", "result": 6.25, "unit": "µg/mL"}, {"measurement": "MIC", "setting": "Staphylococcus aureus [7]", "result": 6.25, "unit": "µg/mL"}, {"measurement": "MIC", "setting": "Pseudomonas aeruginosa [8]", "result": 6.25, "unit": "µg/mL"}, {"measurement": "MIC", "setting": "Streptococcus pyogenes [9]", "result": 6.25, "unit": "µg/mL"}, {"measurement": "MIC", "setting": "Klebsiella pneumoniae [10]", "result": 6.25, "unit": "µg/mL"}, {"measurement": "MBC", "setting": "Escherichia coli [11]", "result": 12.5, "unit": "µg/mL"}, {"measurement": "MBC", "setting": "Staphylococcus aureus [12]", "result": 12.5, "unit": "µg/mL"}, {"measurement": "MBC", "setting": "Pseudomonas aeruginosa [13]", "result": 12.5, "unit": "µg/mL"}, {"measurement": "MBC", "setting": "Streptococcus pyogenes [14]", "result": 12.5, "unit": "µg/mL"}, {"measurement": "MBC", "setting": "Klebsiella pneumoniae [15]", "result": 12.5, "unit": "µg/mL"}]}, {"smiles": "CCCCCC[C@@H](O)C/C=C\\CCCCCCCc1nnc(Nc2ccccc2)o1", "values": [{"measurement": "diameter of the inhibition zone (DIZ)", "setting": "Escherichia coli [16]", "result": 22.8, "unit": "mm"}, {"measurement": "diameter of the inhibition zone (DIZ)", "setting": "Staphylococcus aureus [17]", "result": 20.2, "unit": "mm"}, {"measurement": "diameter of the inhibition zone (DIZ)", "setting": "Pseudomonas aeruginosa [18]", "result": 25.6, "unit": "mm"}, {"measurement": "diameter of the inhibition zone (DIZ)", "setting": "Streptococcus pyogenes [19]", "result": 21.2, "unit": "mm"}, {"measurement": "diameter of the inhibition zone (DIZ)", "setting": "Klebsiella pneumoniae [20]", "result": 19.7, "unit": "mm"}, {"measurement": "MIC", "setting": "Escherichia coli [6]", "result": 6.25, "unit": "µg/mL"}, {"measurement": "MIC", "setting": "Staphylococcus aureus [7]", "result": 6.25, "unit": "µg/mL"}, {"measurement": "MIC", "setting": "Pseudomonas aeruginosa [8]", "result": 6.25, "unit": "µg/mL"}, {"measurement": "MIC", "setting": "Streptococcus pyogenes [9]", "result": 6.25, "unit": "µg/mL"}, {"measurement": "MIC", "setting": "Klebsiella pneumoniae [10]", "result": 6.25, "unit": "µg/mL"}, {"measurement": "MBC", "setting": "Escherichia coli [11]", "result": 25, "unit": "µg/mL"}, {"measurement": "MBC", "setting": "Staphylococcus aureus [12]", "result": 12.5, "unit": "µg/mL"}, {"measurement": "MBC", "setting": "Pseudomonas aeruginosa [13]", "result": 50, "unit": "µg/mL"}, {"measurement": "MBC", "setting": "Streptococcus pyogenes [14]", "result": 12.5, "unit": "µg/mL"}, {"measurement": "MBC", "setting": "Klebsiella pneumoniae [15]", "result": 6.25, "unit": "µg/mL"}, {"measurement": "diameter of the inhibition zone (DIZ)", "setting": "Candida albicans [21]", "result": 23.3, "unit": "mm"}, {"measurement": "diameter of the inhibition zone (DIZ)", "setting": "Aspergillus fumigatus [22]", "result": 20.7, "unit": "mm"}, {"measurement": "diameter of the inhibition zone (DIZ)", "setting": "Talaromyces marneffei [23]", "result": 13.9, "unit": "mm"}, {"measurement": "diameter of the inhibition zone (DIZ)", "setting": "[24]", "result": 17.5, "unit": "mm"}, {"measurement": "MFC", "setting": "Candida albicans [25]", "result": 100, "unit": "µg/mL"}, {"measurement": "MIC", "setting": "Candida albicans [25]", "result": 25, "unit": "µg/mL"}, {"measurement": "MFC", "setting": "Aspergillus fumigatus [26]", "result": 50, "unit": "µg/mL"}, {"measurement": "MIC", "setting": "Aspergillus fumigatus [26]", "result": 12.5, "unit": "µg/mL"}, {"measurement": "MFC", "setting": "[27]", "result": 50, "unit": "µg/mL"}, {"measurement": "MIC", "setting": "[27]", "result": 12.5, "unit": "µg/mL"}, {"measurement": "MFC", "setting": "Talaromyces marneffei [28]", "result": 100, "unit": "µg/mL"}, {"measurement": "MIC", "setting": "Talaromyces marneffei [28]", "result": 12.5, "unit": "µg/mL"}, {"measurement": "Ratio", "setting": "Candida albicans [29]", "result": 4}, {"measurement": "Ratio", "setting": "Aspergillus fumigatus [30]", "result": 4}, {"measurement": "Ratio", "setting": "[31]", "result": 4}, {"measurement": "Ratio", "setting": "Talaromyces marneffei [32]", "result": 8}]}]}
